Data: ChEMBL document CHEMBL1156071, “Novel L-xylose derivatives as selective sodium-dependent glucose cotransporter 2 (SGLT2) inhibitors for the treatment of type 2 diabetes” (J Med Chem, 2009)
Values belong to the compound of their own block, whether it stands above or below them. Activity calls are given as the source filed them. The rule behind the calls is not given here.

Experiments:
[1] = target: T1, Sodium/glucose cotransporter 2 (Homo sapiens, UniProt P31639); assay: Inhibition of human SGLT2 expressed in HEK293 cells assessed as inhibition of [14C]alpha-methylglucopyranoside uptake; format: cell-based
T1 sequence (P31639 whole entry): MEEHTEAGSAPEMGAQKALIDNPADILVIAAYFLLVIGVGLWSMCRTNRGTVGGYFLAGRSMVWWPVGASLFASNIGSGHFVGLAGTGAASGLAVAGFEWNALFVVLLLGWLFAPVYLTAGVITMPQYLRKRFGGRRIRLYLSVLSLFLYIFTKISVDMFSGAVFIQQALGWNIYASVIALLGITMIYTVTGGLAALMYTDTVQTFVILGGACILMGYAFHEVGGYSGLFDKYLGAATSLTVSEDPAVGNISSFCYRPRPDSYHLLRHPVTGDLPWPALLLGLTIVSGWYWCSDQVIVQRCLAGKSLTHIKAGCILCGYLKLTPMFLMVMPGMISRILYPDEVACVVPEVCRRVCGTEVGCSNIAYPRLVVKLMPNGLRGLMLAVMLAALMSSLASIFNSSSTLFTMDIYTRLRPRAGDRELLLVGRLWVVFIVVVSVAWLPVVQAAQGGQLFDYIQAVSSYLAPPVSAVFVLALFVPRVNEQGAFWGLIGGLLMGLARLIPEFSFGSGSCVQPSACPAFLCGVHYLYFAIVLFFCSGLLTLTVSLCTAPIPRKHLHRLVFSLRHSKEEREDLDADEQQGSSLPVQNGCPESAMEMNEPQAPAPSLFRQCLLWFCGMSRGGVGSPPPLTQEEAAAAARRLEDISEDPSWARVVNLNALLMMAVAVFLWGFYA
Procedure, shortened: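 Cells stably expressing human SGLT2 were used to measure sodium-coupled uptake of [14C]α-methylglucopyranoside, a metabolically stable SGLT-specific glucose analogue. Uptake was measured across increasing compound concentrations, and IC50 was derived from the inhibition of uptake.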

[2] = target: T2, Sodium/glucose cotransporter 2 (Mus musculus, UniProt Q923I7); assay: Inhibition of mouse SGLT2-mediated [14C]alpha-methylglucopyranoside uptake by cell based assay
T2 sequence (Q923I7 whole entry): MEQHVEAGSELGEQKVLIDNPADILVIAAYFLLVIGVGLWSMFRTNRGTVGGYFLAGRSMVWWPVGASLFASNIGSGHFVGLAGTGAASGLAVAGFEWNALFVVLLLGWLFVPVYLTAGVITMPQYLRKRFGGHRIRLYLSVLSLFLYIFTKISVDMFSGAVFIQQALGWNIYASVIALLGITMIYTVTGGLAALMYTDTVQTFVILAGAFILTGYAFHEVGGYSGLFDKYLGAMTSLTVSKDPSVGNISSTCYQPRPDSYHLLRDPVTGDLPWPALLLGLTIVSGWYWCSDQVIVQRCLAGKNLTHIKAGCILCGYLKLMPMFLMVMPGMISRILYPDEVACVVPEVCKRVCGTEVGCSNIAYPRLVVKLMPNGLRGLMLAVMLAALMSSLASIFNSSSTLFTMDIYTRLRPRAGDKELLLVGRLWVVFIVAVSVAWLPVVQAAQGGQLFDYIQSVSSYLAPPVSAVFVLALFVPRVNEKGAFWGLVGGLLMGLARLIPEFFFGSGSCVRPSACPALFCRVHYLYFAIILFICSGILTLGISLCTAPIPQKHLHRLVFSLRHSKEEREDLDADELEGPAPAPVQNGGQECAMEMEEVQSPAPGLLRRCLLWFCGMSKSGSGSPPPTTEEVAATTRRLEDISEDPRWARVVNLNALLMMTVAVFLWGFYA

Mus musculus [3] = assay: Volume of distribution at steady state in mouse at 1 mg/kg, iv; format: ADME, organism-based; parameters: dose 1 mg/kg, route intravenous; settings: in vivo
Mus musculus [4] = assay: AUC (0 to infinity) in mouse at 10 mg/kg, po; format: ADME, organism-based, Plasma; parameters: time infinity, dose 10 mg/kg, route oral; settings: in vivo
Mus musculus [5] = assay: Cmax in mouse at 10 mg/kg, po; format: ADME, organism-based; parameters: dose 10 mg/kg, route oral; settings: in vivo
Mus musculus [6] = assay: Apparent volume of distribution with respect to the bioavailability in mouse at 1 mg/kg, iv; format: ADME, organism-based; settings: in vivo
Mus musculus [7] = assay: AUC (0 to infinity) in mouse at 1 mg/kg, iv; format: ADME, organism-based, Plasma; parameters: dose 1 mg/kg, route intravenous, time infinity; settings: in vivo
Mus musculus [8] = assay: Half life in mouse at 1 mg/kg, iv; format: ADME, organism-based; parameters: dose 1 mg/kg, route intravenous; settings: in vivo
Mus musculus [9] = assay: Half life in mouse at 10 mg/kg, po; format: ADME, organism-based; parameters: dose 10 mg/kg, route oral; settings: in vivo
Mus musculus [10] = assay: Oral bioavailability in mouse at 10 mg/kg; format: ADME, organism-based; settings: in vivo
Mus musculus [11] = assay: Apparent volume of distribution with respect to the bioavailability in mouse at 10 mg/kg, po; format: ADME, organism-based; settings: in vivo
Mus musculus [12] = assay: Tmax in mouse at 10 mg/kg, po; format: ADME, organism-based; parameters: dose 10 mg/kg, route oral; settings: in vivo
Mus musculus [13] = assay: Mean resident time in mouse at 1 mg/kg, iv; format: ADME, organism-based; parameters: dose 1 mg/kg, route intravenous; settings: in vivo
Mus musculus [14] = assay: Mean resident time in mouse at 10 mg/kg, po; format: ADME, organism-based; parameters: dose 10 mg/kg, route oral; settings: in vivo
Mus musculus [15] = assay: AUC(last) in mouse at 10 mg/kg, po; format: ADME, organism-based, Plasma; parameters: time 0 - last, dose 10 mg/kg, route oral; settings: in vivo
Mus musculus [16] = assay: Tmax in mouse at 1 mg/kg, iv; format: ADME, organism-based; parameters: dose 1 mg/kg, route intravenous; settings: in vivo
Mus musculus [17] = assay: Induction of glucosuria in high fat diet induced obese albino C57 mouse at 30 mg/kg, po administered as single administration measured after 24 hrs by glucose excretion assay; format: functional, organism-based; parameters: dose 30 mg/kg
Procedure, shortened: (§1)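 DIO mice received one dose, either by oral gavage or as a dietary admixture. Urinary glucose excretion was then followed past 24 h, n = 6.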

Mus musculus [18] = assay: Induction of glucosuria in high fat diet induced obese albino C57 mouse at 75 mg/kg administered through diet measured after 24 hrs by glucose excretion assay; format: functional, organism-based; parameters: dose 75 mg/kg; procedure, shortened: as §1
Mus musculus [19] = assay: Induction of glucosuria in high fat diet induced obese albino C57 mouse at 26 mg/kg administered daily through diet for 4 consecutive days by glucose excretion assay; format: functional, organism-based; parameters: dose 26 mg/kg
Procedure, shortened: (§2)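 DIO mice received the compound as a dietary admixture for 4 consecutive days. Average daily intakes were 8, 26, 77 and 259 mg/kg. Urinary glucose excretion was measured each day, n = 6.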

Mus musculus [20] = assay: Induction of glucosuria in high fat diet induced obese albino C57 mouse at 75 mg/kg, po administered as single administration measured after 24 hrs by glucose excretion assay; format: functional, organism-based; parameters: dose 75 mg/kg; procedure, shortened: as §1
Mus musculus [21] = assay: Induction of glucosuria in high fat diet induced obese albino C57 mouse at 259 mg/kg administered daily through diet for 4 consecutive days by glucose excretion assay; format: functional, organism-based; parameters: dose 259 mg/kg; procedure, shortened: as §2
Mus musculus [22] = assay: Induction of glucosuria in high fat diet induced obese albino C57 mouse at 77 mg/kg administered daily through diet for 4 consecutive days by glucose excretion assay; format: functional, organism-based; parameters: dose 77 mg/kg; procedure, shortened: as §2
Mus musculus [23] = assay: Induction of glucosuria in high fat diet induced obese albino C57 mouse at 10 to 100 mg/kg, po administered as single administration measured after 17 hrs by glucose excretion assay; format: functional, organism-based
Procedure, shortened: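 Adult C57 diet-induced obese mice were given one oral gavage dose spanning 10 to 100 mg/kg. Urinary glucose excretion was measured over the first 17 h after dosing, n = 6 per group, with a vehicle-treated group included.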

Structure (SMILES): CCOc1ccc(Cc2cc([C@@H]3OC(OC)[C@@H](O)[C@H](O)[C@H]3O)ccc2Cl)cc1 (mixture of isomers; 7c) [listing 2 of 2 here]
Activity (Mus musculus [17]): Active
Activity (Mus musculus [18]): Active
Activity (Mus musculus [19]): Active
Activity (Mus musculus [20]): Active
Activity (Mus musculus [21]): Active
Activity (Mus musculus [22]): Active
Activity (Mus musculus [23]): Dose-dependent effect

Structure (SMILES): COC1O[C@@H](c2ccc(Cl)c(Cc3ccc(O[C@H]4CCN(C)C4)cc3)c2)[C@H](O)[C@@H](O)[C@@H]1O (mixture of isomers)
IC50 [1]: 170 nM
IC50 [2]: 92 nM

Structure (SMILES): CCOc1ccc(Cc2cc([C@@H]3OC(OCc4ccccc4)[C@@H](O)[C@H](O)[C@H]3O)ccc2Cl)cc1 (mixture of isomers)
IC50 [1]: 620 nM
IC50 [2]: 330 nM

Second part, the compound after the results:

IC50 [1]: 36 nM
IC50 [2]: 9.5 nM
Structure (SMILES): COC1O[C@@H](c2ccc(Cl)c(Cc3ccc(OCCO)cc3)c2)[C@H](O)[C@@H](O)[C@@H]1O (mixture of isomers)

IC50 [1]: 25 nM
IC50 [2]: 7.1 nM
Structure (SMILES): CCOc1ccc(Cc2cc([C@@H]3OC(OC)[C@@H](O)[C@H](O)[C@H]3O)ccc2Cl)cc1 (stereo in doubt; 6a)

IC50 [1]: 280 nM
IC50 [2]: 100 nM
Structure (SMILES): CCOc1ccc(Cc2cc([C@@H]3OC(O)[C@@H](O)[C@H](O)[C@H]3O)ccc2Cl)cc1 (mixture of isomers)

Vdss (Mus musculus [3]): 2.93 L/kg
AUC (Mus musculus [4]): 17.458 µM·h
Cmax (Mus musculus [5]): 6.49 µM
Vc/F (Mus musculus [6]): 3.08 L/kg
AUC (Mus musculus [7]): 1.481 µM·h
IC50 [1]: 14 nM
t1/2 (Mus musculus [8]): 1.29 h
IC50 [2]: 6.3 nM
t1/2 (Mus musculus [9]): 6.96 h
F (Mus musculus [10]): 100%
Vc/F (Mus musculus [11]): 14.2 L/kg
Tmax (Mus musculus [12]): 0.25 h
MRT (Mus musculus [13]): 1.77 h
MRT (Mus musculus [14]): 8.44 h
AUC (Mus musculus [15]): 16.191 µM·h
Tmax (Mus musculus [16]): 0.25 h
Structure (SMILES): CCOc1ccc(Cc2cc([C@@H]3OC(OC)[C@@H](O)[C@H](O)[C@H]3O)ccc2Cl)cc1 (mixture of isomers; 7c) [listing 1 of 2 here]
